Laboratory results reported in paper PMC5508335 (Journal of Veterinary Internal Medicine, 2017).
Where two headings read alike, the source gives them in different places.

Legend:
healthy beagles = test: Serum cPLI after high-dose prednisolone in healthy beagles; format: in vivo, dog; conditions: 4 mg/kg/day SC for 2 or 3 weeks; six beagles
[1] = system: dogs with idiopathic IMPA; test: Retrospective outcome of dogs with idiopathic IMPA; conditions: dog, in vivo
[2] = system: healthy purpose-bred dogs; test: Isoglycemic clamp in healthy dogs; format: in vivo, dog; conditions: 2.4 nmol/kg SC
RBCs = test: Lysis of canine RBCs by DMSO diluted in PBS; format: cell-based, dog
[3] = system: fecal microbiota of healthy dogs; test: Fecal microbiota qPCR Dysbiosis Index after oral tylosin; format: in vivo, dog; conditions: 20 mg/kg q12 hr for 7 days
Summary of the method: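 Ten healthy pet dogs were randomized double-blind to oral test compound at 20 mg/kg (n = 6) or placebo capsule (n = 4), given q12 hr for 7 days. Dogs stayed on their usual diet. Fecal samples were taken on days 0, 7, 10, 21 and 63, and a fecal score (1–7) was recorded daily during dosing.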

[4] = system: dogs with hypoadrenocorticism; format: in vivo, dog
[5] = system: platelet function (closure time)
platelet aggregation = conditions: cats with cardiovascular disease already receiving clopidogrel, n = 3
platelet function = test: PFA-100 closure time, antiplatelet responder status; format: in vivo, dog
Summary of the method: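 Fifteen healthy dogs received PO aspirin 2 mg/kg/d, clopidogrel 2–3 mg/kg/d, or either drug combined with prednisone 2 mg/kg/d for 28 days. Responders were defined by PFA closure time: above 300 sec for aspirin, or more than 30% above baseline for clopidogrel. Responder status was compared among groups by Fisher's exact test, with P < 0.05 as significant.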

healthy dogs = test: Endoscopy of upper gastrointestinal tract after 28 days of therapy; format: in vivo, dog; conditions: day 28; PO daily
Summary of the method: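 Fifteen healthy dogs were randomized to five PO regimens for 28 days: aspirin 2 mg/kg/d, clopidogrel 2–3 mg/kg/d, prednisone 2 mg/kg/d, prednisone plus aspirin, or prednisone plus clopidogrel. The upper gastrointestinal tract was then assessed.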

[6] = system: canine osteosarcoma cell lines; test: Combination with MCT1/4 small molecule inhibitors in canine osteosarcoma cells; format: cell-based, dog
[7] = system: adrenal cortisol production; test: ACTH stimulation test, serum cortisol by radioimmunoassay; format: in vivo, dog; conditions: ± SEM
Summary of the method: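 Dogs: 5 healthy controls and 10 previously diagnosed with hyperadrenocorticism. Each dog had two ACTH stimulation tests, one with a reference tetracosactrin product (0.04 mL/kg IV) and one with the test ACTH preparation (0.08 mL/kg IV). Blood was drawn just before injection and 60 minutes after. Serum cortisol was measured by validated radioimmunoassay and reported as mean ± SEM.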

canine leukocytes = test: LPS-stimulated leukocyte cytokine production in whole blood; format: cell-based, dog; conditions: 10^−7 M, 24 h
Summary of the method: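 Blood from eight healthy adult dogs was incubated with test compound (10−7 M) or control for 24 h. Leukocytes were then stimulated with LPS, and TNF and IL-10 production were measured by a canine-specific multiplex assay.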

[8] = format: in vivo, cats; conditions: one 1.87 mg oral dose
[9] = system: beagles with and without MVMD; test: Dobutamine stress echocardiography in beagles with mitral valve disease; format: in vivo, dog
[10] = system: dogs with gastrointestinal stromal tumors; test: Retrospective evaluation of toceranib in canine GIST; format: in vivo, dog
[11] = system: dogs with ventricular tachyarrhythmias; test: Echocardiogram and 5-minute ECG before and after oral sotalol; format: in vivo, dog
[12] = system: Dobermans with CHF due to DCM; test: Randomized placebo-controlled survival trial in Dobermans with CHF due to DCM; format: in vivo, dog; conditions: 50 mg twice daily plus standard therapies; 34 dogs; time to cardiac death
[13] = system: dogs with pulmonic stenosis; format: in vivo, dog
[14] = system: dogs given PEG before colonoscopy; test: Anti-emetic before orogastric PEG administration; format: in vivo, dog
Summary of the method: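 46 dogs with naturally occurring disease needed PEG bowel cleansing before colonoscopy. They were randomized to one of two anti-emetics given SC 30 minutes before orogastric-tube PEG at 66 ml/kg. PEG was repeated 2 hours later without repeating the anti-emetic. Administration was by or under supervision of blinded authors. Vomiting and regurgitation were recorded after each PEG dose.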

[15] = distribution of danofloxacin and tulathromycin in plasma, ISF and PELF by age; format: in vivo, calves; conditions: non‐linear mixed effect modeling
equine neutrophils = test: neutrophil respiratory burst, luminol chemoluminescence, opsonized zymosan; format: cell-based, horses; conditions: TX 0.5 to 20 μM; dose dependent
healthy beagle dogs = conditions: oral administration, ref previous studies performed by these authors; cited from earlier work
[16] = system: New Zealand rabbits with dilated cardiomyopathy induced by doxorubicin; test: Doxorubicin-induced dilated cardiomyopathy in New Zealand rabbits; format: in vivo, rabbit
[17] = crossover study of IV dipyrone to control fever; format: in vivo, horses; conditions: single 30 mg/kg IV, 6 hours post administration, versus placebo
canine complement = format: biochemical, dog; conditions: dose curves, at the doses evaluated
[18] = G2 MVMD, DIVEd/Ao less than 2.8
[19] = 2 mg/kg every 12 hours for 30 days

Molecule: C[C@]12C=CC(=O)C=C1CC[C@@H]1[C@@H]2[C@@H](O)C[C@@]2(C)[C@H]1CC[C@]2(O)C(=O)CO [prednisolone]
- serum cPL concentration after versus before treatment (healthy beagles): significantly higher after than before treatment
- dogs relapsed during tapering of medication [1]: 13/23
- median treatment duration [1]: 397 days

Molecule: Insulin glargine [Toujeo]
- dogs with peakless time-action profile [2]: 4/8
- duration of action, median [2]: 16.3 h
- peak of action, median [2]: 6.3 h
- Median onset of action ([2]; 8 healthy dogs): 4.0 h

Molecule: C[S+](C)[O-] [DMSO]
- lysis of RBCs (RBCs; 10, 20, 70 and 80% DMSO): no hemolysis
- lysis of RBCs (RBCs; 30, 40 and 90% DMSO): mild hemolysis
- lysis of RBCs (RBCs; 50 and 100% DMSO): moderate hemolysis
- lysis of RBCs (RBCs; 60% DMSO (diluted in PBS)): marked hemolysis

Molecule: CC[C@H]1OC(=O)C[C@@H](O)[C@H](C)[C@@H](O[C@@H]2O[C@H](C)[C@@H](O[C@H]3C[C@@](C)(O)[C@@H](O)[C@H](C)O3)[C@H](N(C)C)[C@H]2O)[C@@H](CC=O)C[C@@H](C)C(=O)/C=C/C(C)=C/[C@@H]1CO[C@@H]1O[C@H](C)[C@@H](O)[C@@H](OC)[C@H]1OC [tylosin]
- development of diarrhea [3]: None of the dogs in either group developed diarrhea
- Dysbiosis Index, median ([3]; day 7, 6 dogs, day 0 −6.5): 2.9

Molecule: CC(C)(C)C(=O)OCC(=O)[C@H]1CC[C@H]2[C@@H]3CCC4=CC(=O)CC[C@]4(C)[C@H]3CC[C@]12C [DOCP]
- median time between the DOCP and CHF ([4]; 12 dogs, range 1-29 days): 11 days
- Median survival after the onset of CHF ([4]; HA/DOCP group): 953 days

Molecule: COC(=O)[C@H](c1ccccc1Cl)N1CCc2sccc2C1 [clopidogrel]
- PFA-P2Y Closure Time ([5]; cats already receiving clopidogrel, n = 6): > 300 s
- PFA-P2Y Closure Time ([5]; test repeated while receiving clopidogrel, n = 1): > 300 s
- PW-AA %Aggregation (platelet aggregation): 4–19%
- dogs classified as responders based on PFA closure times (platelet function; day 14): 3/3
- dogs classified as responders based on PFA closure times (platelet function; day 28): 3/3
- dogs with endoscopic lesions (healthy dogs): 0/3

Molecule: COc1cccc2c1C(=O)c1c(O)c3c(c(O)c1C2=O)C[C@@](O)(C(=O)CO)C[C@@H]3O[C@H]1C[C@H](N)[C@H](O)[C@H](C)O1 [doxorubicin]
- activity in the presence of MCT1 and MCT4 small molecule inhibitors [6]: Synergistic activity

Molecule: corticotropin (SYSMEHFRWGKPVGKKRRPVKVYPNGAEDESAEAFPLEF; Corticotropin; UniProt P01189 138-176, looked up) [Acthelea]
- post-ACTH serum cortisol ([7]; control group, 5 healthy dogs, 60 minute post IV): 9.00 ± 0.71 µg/dL
- after ACTH serum cortisol ([7]; treated group, 10 dogs with hyperadrenocorticism on trilostano): 7.90 ± 2.1 µg/dL

Molecule: C[C@]12C=CC(=O)C=C1CC[C@@H]1[C@@H]2C(=O)C[C@@]2(C)[C@H]1CC[C@]2(O)C(=O)CO [P, prednisone]
- dogs with endoscopic lesions (healthy dogs): 1/3

Molecule: C=C1/C(=C\C=C2/CCC[C@]3(C)[C@@H]([C@H](C)CCCC(C)(C)O)CC[C@@H]23)C[C@@H](O)C[C@@H]1O [calcitriol]
- LPS-stimulated IL-10 production, mean±SD (canine leukocytes; control 551 ± 323): 791 ± 386 pg/mL
- LPS-stimulated leukocyte TNF production, mean±SD (canine leukocytes; eight dogs, control 1694 ± 1023): 823 ± 862 pg/mL

Molecule: CN(C)C(=N)N=C(N)N [metformin]
- activity in the presence of MCT1 and MCT4 small molecule inhibitors [6]: Synergistic activity

Molecule: CN1CCN2c3ncccc3Cc3ccccc3C2C1 (stereo not drawn) [mirtazapine]
- AUC, liver disease cats versus AMC cats [8]: not significantly different

Molecule: CC(CCc1ccc(O)cc1)NCCc1ccc(O)c(O)c1 (stereo not drawn) [dobutamine]
- difference between pre and post stress EF% ([9]; G1 control group): 0.25 ± 0.08
- difference between pre and post stress FS% ([9]; G1 control group, 5 then 10 μg/kg/minute infusion): 0.44 ± 0.14
- difference between pre and post stress EF% [9, 18]: 0.30 ± 0.08
- difference between pre and post stress FS% [9, 18]: 0.49 ± 0.13
- difference between pre and post stress EF% ([9]; G3 MVMD, DIVEd/Ao above 2.8): 0.13 ± 0.09
- difference between pre and post stress FS% ([9]; G3 MVMD, DIVEd/Ao above 2.8): 0.19 ± 0.14

Molecule: Cc1[nH]c(/C=C2\C(=O)Nc3ccc(F)cc32)c(C)c1C(=O)NCCN1CCCC1 [toceranib]
- dogs experiencing adverse events ([10]; 16/28, majority Grade 1 or 2 gastrointestinal toxicities): 57%
- Clinical benefit (CB) ([10]; all dogs, 26/28): 93%
- Clinical benefit (CB) ([10]; dogs with gross disease, 5/7): 71%
- Clinical benefit (CB) ([10]; dogs with microscopic disease): 21/21

Molecule: CC(C)NCC(O)c1ccc(NS(C)(=O)=O)cc1 (stereo not drawn) [sotalol]
- EF, mean percent change ± SD ([11]; 2–3 hours post-sotalol): −13 ± 16%
- FS, mean percent change ± SD ([11]; 2–3 hours post-sotalol): −14 ± 11%
- LVSA, mean percent change ± SD ([11]; 2–3 hours post-sotalol): −10 ± 12%
- heart rate, mean percent change ± SD ([11]; 2–3 hours post-sotalol 2.5 ± 0.2 mg/kg PO, n = 27): −18 ± 16%

Molecule: CC(=O)Oc1ccccc1C(=O)O [A, aspirin]
- dogs classified as responders based on PFA closure times (platelet function; day 14): 2/3
- dogs classified as responders based on PFA closure times (platelet function; day 28): 1/3
- dogs with endoscopic lesions (healthy dogs): 1/3

Molecule: CC(=O)S[C@@H]1CC2=CC(=O)CC[C@]2(C)[C@H]2CC[C@@]3(C)[C@@H](CC[C@@]34CCC(=O)O4)[C@H]12 [spironolactone]
- median survival time [12]: 183 days

Molecule: CC(C)NCC(O)COc1ccc(CC(N)=O)cc1 (stereo not drawn) [atenolol]
- maxPG, mean %change ± SD ([13]; 2–3 weeks post-atenolol 1–1.5 mg/kg q12): −15% ± 9
- heart rate, mean %change ± SD ([13]; 2–3 weeks post-atenolol 1–1.5 mg/kg q12, n = 18): −17% ± 13
- Percent change in VTI ratio ([13]; post-atenolol): 6% ± 12

Molecule: Oc1ccc2c(c1)[C@@]13CCCC[C@@]1(O)[C@@H](C2)N(CC1CCC1)CC3 [butorphanol]
- heart rate, mean %change ± SD ([13]; 5 minutes post-butorphanol 0.2–0.25 mg/kg IV, n = 18 dogs): −21% ± 16

Molecule: CCN(CC)CCNC(=O)c1cc(Cl)c(N)cc1OC [metoclopramide]
- incidence of regurgitation ([14]; PEG Dose 1): 52.4%
- incidence of vomiting ([14]; PEG Dose 1, anti-emetic SC 30 minutes before): 23.8%
- incidence of regurgitation ([14]; PEG Dose 2): 31.6%
- incidence of vomiting ([14]; PEG Dose 2): 21.1%

Molecule: CN1C[C@@H]2C[C@H]1CN2c1cc2c(cc1F)c(=O)c(C(=O)O)cn2C1CC1 [danofloxacin]
- age as covariate in plasma concentration differences [15]: not for danofloxacin treated calves

Molecule: CC/C(=C(\c1ccccc1)c1ccc(OCCN(C)C)cc1)c1ccccc1 [TX, Tamoxifen]
- neutrophil respiratory burst induced by opsonized zymosan (equine neutrophils): inhibits neutrophil respiratory burst

Molecule: O=C(N/N=C/c1cccs1)c1ccc2c(c1)OCO2 [LASSBio 294]
- increase of shortening fraction (healthy beagle dogs): 19.1%
- E'/A' ratio [16, 19]: < 1
- E/A ratio [16, 19]: < 1
- increase of FS ([16]; 2 mg/kg every 12 hours, n = 7, second week): 35%

Molecule: Cc1c(N(C)CS(=O)(=O)O)c(=O)n(-c2ccccc2)n1C [dipyrone, Dipyrone]
- control of fever [17]: effectively controlled fever

B1: C1‐INH: human recombinant C1-esterase Inhibitor (protein, UniProt P05155 23-500, looked up)
Plasma protease C1 inhibitor: NPNATSSSSQDPESLQDRGEGKVATTVISKMLFVEPILEVSSLPTTNSTTNSATKITANTTDEPTTQPTTEPTTQPTIQPTQPTTQLPTDSPTQPTTGSFCPGPVTLCSDLESHSTEAVLGDALVDFSLKLYHAFSAMKKVETNMAFSPFSIASLLTQVLLGAGENTKTNLESILSYPKDFTCVHQALKGFTTKGVTSVSQIFHSPDLAIRDTFVNASRTLYSSSPRVLSNNSDANLELINTWVAKNTNNKISRLLDSLPSDTRLVLLNAIYLSAKWKTTFDPKKTRMEPFHFKNSVIKVPMMNSKKYPVAHFIDQTLKAKVGQLQLSHNLSLVILVPQNLKHRLEDMEQALSPSVFKAIMEKLEMSKFQPTLLTLPRIKVTTSQDMLSIMEKLEFFDFSYDLNLCGLTEDPDLQVSAMQHQTVLELTETGVEAAAASAISVARTLLVFEVQQPFLFVLWDQQHKFPVFMGRVYDPRA
- inhibition of canine complement-mediated hemolysis (canine complement): dose‐dependent inhibition
